pIC50: −log10 of the molar value. “Also recorded” adds a separate entry of the source. Blank lines part the entries; values can stand above or below the molecule they belong to.
Legend:
[1] = molecular target: human TRPM3 isoforms (Homo sapiens, UniProt Q9HCF6); assay type: cell-based; settings: concentration-dependent
[2] = molecular target: endogenous TRPM3 in nIMR-32 cells (Homo sapiens, UniProt Q9HCF6); experiment: Ca2+ measurement in differentiated neuronal IMR-32; assay type: cell-based; settings: 30 μmol/L; some nIMR-32 cells, not non-neuronal IMR-32 cells
[3] = molecular target: human TRPM3-3 (Homo sapiens, UniProt Q9HCF6); assay type: cell-based; settings: 100 μmol/L Dic applied during sustained response; Nif 30 μmol/L
[4] = system: human TRPM3-S; experiment: Whole-cell patch clamp, constitutive spontaneous currents in HEK-TRPM3-S cells; assay type: cell-based; settings: 10 and 30 μmol/L Dic; absence of PregS
[5] = system: wild-type control HEK293 cells; experiment: Whole-cell patch clamp in wild-type control HEK293 cells; assay type: cell-based, human; settings: 10 and 30 μmol/L Dic; cells without TRPM3s
How it was run: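 Untransfected HEK293 cells, whole-cell mode, 2.5–5 MΩ electrodes, 25 ± 1°C. Pipette (mmol/L): Cs-aspartate 110, CsCl 30, MgCl2 1, HEPES 10, EGTA 1, Na2ATP 2, pH 7.2. HEPES-buffered bath at pH 7.4 with 2.2 CaCl2. Ramps from −110 to +90 mV (400 msec) every 10 sec from −10 mV holding. Junction potential corrected, leak uncorrected. Test compound at 10 and 30 μmol/L.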

[6] = system: TRPC5; settings: read-out: IC50 for TRPC5; ref Jiang et al. 2012; cited from earlier work
[7] = system: guinea pig ileum; settings: ref Fujimoto et al. 2006; cited from earlier work
[8] = system: mouse; settings: ref Tajino et al. 2007; cited from earlier work
[9] = system: human TRPM3s (TRPM3_1325, TRPM3-3, TRPM3-9); experiment: Whole-cell patch clamp in HEK-TRPM3s cells; assay type: cell-based
[10] = system: human COX-1 / COX-2; settings: times potent for COX-1; ref Jett et al. 1999; cited from earlier work
[11] = system: TRPC6-like channel; settings: 500 μmol/L; without affecting channel conductance; ref Ilatovskaya et al. 2011; cited from earlier work
[12] = molecular target: TRPV4 (Homo sapiens, UniProt Q9HBA0); experiment: Ca2+ measurement in HEK293 cells transfected with TRPV4; assay type: cell-based
[13] = system: TRPM8; experiment: Ca2+ measurement in HEK293 cells transfected with TRPM8; assay type: cell-based, human; settings: 100 μmol/L Dic; Men 100 μmol/L
[14] = molecular target: TRPM2 (Homo sapiens, UniProt O94759); experiment: Ca2+ measurement in HEK293 cells transfected with TRPM2; assay type: cell-based
[15] = system: mouse TRPM3α2 (mTRPM3α2); settings: read-out: IC50 against mTRPM3α2; ref Klose et al. 2011; cited from earlier work

Sequence of human TRPM3 isoforms (Q9HCF6 whole entry, canonical isoform): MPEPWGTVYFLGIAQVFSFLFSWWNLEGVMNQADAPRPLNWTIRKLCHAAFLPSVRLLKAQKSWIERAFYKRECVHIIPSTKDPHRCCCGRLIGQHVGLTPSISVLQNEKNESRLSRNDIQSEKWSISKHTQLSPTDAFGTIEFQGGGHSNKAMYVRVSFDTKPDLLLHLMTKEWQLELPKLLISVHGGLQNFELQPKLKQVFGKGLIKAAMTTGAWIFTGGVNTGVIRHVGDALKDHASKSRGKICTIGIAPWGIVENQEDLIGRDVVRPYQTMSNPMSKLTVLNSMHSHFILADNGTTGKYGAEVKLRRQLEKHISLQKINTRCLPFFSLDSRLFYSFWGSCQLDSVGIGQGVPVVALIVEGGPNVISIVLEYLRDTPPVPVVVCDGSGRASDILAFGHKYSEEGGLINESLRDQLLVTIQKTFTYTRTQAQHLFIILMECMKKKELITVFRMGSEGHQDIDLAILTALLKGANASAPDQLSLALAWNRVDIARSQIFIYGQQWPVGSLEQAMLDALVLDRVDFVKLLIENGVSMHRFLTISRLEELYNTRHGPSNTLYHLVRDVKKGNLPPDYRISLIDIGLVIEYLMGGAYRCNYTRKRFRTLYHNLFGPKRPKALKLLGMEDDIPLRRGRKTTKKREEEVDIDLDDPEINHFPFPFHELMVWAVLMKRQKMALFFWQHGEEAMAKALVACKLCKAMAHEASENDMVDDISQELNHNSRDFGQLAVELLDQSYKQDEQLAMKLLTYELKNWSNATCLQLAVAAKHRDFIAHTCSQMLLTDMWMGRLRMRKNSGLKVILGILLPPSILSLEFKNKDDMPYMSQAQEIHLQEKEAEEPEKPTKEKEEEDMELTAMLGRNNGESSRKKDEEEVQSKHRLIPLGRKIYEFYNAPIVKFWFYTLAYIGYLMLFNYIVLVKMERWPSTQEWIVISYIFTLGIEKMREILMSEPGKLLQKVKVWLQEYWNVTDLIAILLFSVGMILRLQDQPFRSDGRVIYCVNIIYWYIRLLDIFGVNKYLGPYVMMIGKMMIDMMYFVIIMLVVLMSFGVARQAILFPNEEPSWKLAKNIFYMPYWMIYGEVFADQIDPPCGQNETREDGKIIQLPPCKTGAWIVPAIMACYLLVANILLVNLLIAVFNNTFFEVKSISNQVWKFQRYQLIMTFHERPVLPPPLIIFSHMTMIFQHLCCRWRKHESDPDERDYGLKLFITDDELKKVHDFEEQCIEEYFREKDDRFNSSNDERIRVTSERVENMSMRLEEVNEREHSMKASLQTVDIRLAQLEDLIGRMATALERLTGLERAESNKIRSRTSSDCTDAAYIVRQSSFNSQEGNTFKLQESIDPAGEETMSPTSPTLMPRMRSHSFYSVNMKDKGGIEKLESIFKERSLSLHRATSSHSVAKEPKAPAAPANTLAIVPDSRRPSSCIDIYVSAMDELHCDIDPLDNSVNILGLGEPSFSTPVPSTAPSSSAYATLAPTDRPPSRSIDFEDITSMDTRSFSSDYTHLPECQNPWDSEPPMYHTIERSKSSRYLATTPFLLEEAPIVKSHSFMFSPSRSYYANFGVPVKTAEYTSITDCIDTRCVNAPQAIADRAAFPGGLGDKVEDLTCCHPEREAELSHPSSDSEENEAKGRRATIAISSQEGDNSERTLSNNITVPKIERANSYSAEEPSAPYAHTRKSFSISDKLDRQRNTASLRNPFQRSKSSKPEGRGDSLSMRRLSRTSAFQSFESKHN
Sequence of TRPM2 (O94759 whole entry): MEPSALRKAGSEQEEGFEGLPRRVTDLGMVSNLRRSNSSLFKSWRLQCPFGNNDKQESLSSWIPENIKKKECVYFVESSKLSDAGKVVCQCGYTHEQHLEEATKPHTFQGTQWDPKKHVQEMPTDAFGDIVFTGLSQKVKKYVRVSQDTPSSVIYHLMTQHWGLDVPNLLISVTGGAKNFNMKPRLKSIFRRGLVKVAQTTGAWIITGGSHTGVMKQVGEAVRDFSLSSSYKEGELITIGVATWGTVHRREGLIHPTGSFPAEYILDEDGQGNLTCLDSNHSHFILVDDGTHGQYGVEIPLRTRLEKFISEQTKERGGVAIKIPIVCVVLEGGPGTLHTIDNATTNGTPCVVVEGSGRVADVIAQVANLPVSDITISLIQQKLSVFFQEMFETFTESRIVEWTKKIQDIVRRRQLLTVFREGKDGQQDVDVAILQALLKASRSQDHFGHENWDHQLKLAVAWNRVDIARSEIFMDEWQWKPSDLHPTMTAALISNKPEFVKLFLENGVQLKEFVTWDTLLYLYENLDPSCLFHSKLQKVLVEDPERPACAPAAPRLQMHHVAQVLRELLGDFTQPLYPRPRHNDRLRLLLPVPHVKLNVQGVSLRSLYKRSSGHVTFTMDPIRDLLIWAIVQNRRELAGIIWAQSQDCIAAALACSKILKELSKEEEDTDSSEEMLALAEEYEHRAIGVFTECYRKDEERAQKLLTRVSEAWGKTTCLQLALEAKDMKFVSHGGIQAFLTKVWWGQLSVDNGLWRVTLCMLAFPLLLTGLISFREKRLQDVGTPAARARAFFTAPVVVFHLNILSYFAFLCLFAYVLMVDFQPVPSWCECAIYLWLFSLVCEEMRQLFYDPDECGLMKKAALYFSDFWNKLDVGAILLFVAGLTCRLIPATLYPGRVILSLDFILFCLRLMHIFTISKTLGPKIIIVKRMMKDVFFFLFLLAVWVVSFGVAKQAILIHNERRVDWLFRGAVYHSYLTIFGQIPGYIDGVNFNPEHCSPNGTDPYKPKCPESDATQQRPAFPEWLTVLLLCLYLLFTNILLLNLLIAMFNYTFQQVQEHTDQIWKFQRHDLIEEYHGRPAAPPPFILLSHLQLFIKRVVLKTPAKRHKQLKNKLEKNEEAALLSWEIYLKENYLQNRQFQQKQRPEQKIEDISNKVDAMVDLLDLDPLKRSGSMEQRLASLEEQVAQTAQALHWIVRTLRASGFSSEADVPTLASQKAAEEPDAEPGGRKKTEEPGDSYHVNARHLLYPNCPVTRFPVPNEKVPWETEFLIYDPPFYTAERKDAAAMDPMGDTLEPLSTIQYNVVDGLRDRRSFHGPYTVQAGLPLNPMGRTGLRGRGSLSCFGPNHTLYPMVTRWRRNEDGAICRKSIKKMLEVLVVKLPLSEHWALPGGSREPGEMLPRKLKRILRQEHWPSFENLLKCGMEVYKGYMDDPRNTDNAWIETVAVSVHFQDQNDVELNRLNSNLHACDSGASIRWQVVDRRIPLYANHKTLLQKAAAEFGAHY
Sequence of TRPV4 (Q9HBA0 whole entry): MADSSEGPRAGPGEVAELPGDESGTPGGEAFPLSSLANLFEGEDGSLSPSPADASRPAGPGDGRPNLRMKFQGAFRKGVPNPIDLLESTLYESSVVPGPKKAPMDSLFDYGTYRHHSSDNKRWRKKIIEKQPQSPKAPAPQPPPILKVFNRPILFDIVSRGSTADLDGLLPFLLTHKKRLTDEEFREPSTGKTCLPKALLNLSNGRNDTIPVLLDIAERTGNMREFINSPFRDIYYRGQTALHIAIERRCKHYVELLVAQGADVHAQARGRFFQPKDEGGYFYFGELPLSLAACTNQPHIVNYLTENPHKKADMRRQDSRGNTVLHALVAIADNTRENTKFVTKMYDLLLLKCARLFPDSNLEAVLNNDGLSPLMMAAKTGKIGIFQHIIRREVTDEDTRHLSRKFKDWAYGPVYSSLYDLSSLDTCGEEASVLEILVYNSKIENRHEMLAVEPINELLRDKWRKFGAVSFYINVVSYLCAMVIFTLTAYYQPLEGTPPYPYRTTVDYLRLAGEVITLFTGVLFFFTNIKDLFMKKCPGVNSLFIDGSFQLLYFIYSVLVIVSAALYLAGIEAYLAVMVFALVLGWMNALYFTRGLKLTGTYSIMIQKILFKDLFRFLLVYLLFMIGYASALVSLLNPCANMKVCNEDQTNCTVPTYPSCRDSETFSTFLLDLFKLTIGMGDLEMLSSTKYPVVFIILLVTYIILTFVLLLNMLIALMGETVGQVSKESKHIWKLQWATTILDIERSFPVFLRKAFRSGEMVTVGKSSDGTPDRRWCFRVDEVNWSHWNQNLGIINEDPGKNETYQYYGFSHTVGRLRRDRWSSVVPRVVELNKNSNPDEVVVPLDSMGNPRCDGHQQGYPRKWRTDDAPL
Sequence of endogenous TRPM3 in nIMR-32 cells (Q9HCF6 whole entry): as the sequence (Q9HCF6 whole entry, canonical isoform) above

Molecule: O=C(O)Cc1ccccc1Nc1c(Cl)cccc1Cl [Dic, diclofenac]
Nif-evoked sustained Ca2+ response versus PregS response [3]: clearly resistant | effect on constitutive spontaneously active TRPM3-S currents [4]: substantially inhibited; also recorded: significantly inhibited | effect on small basal currents evoked by ramp voltage commands [5]: did not affect | pIC50 [6]: 3.77 | effect on capsaicin-induced ileum relaxation [7]: no effects | effect on Men-evoked hyperthermia [8]: no effects | effect on Nif-induced TRPM3-dependent Ca2+ responses ([1]; 30 μmol/L Nif): significantly inhibited | reversibility of current inhibition after withdrawal ([9]; 10 and 30 μmol/L Dic, 30 μmol/L PregS): immediately reversed | effect on PregS-evoked inward and outward currents ([9]; 10 and 30 μmol/L Dic, 30 μmol/L PregS, whole-cell): inhibited | voltage dependence of inhibition ([9]; comparison between -80 mV and +80 mV): voltage‐independent | preference to inhibit COX-1 than COX-2 [10]: 1.6 times | effect on TRPC6-like channel activity [11]: decreased | pIC50 [12]: < 4.00 | effect on GSK-induced Ca2+ response ([12]; 100 μmol/L Dic, GSK 3 nmol/L): failed to inhibit | effect on Men-induced Ca2+ response [13]: failed to inhibit; also recorded: resistant | pIC50 [14]: < 4.00 | effect on H2O2-induced Ca2+ response ([14]; 100 μmol/L Dic, H2O2 1 mmol/L): failed to inhibit

Molecule: COc1ccc2c(c1)c(CC(=O)O)c(C)n2C(=O)c1ccc(Cl)cc1 [Ind, indomethacin]
preference to inhibit COX-1 than COX-2 [10]: 25 times

Molecule: Cc1cccc(Nc2ccccc2C(=O)O)c1C [mefenamic acid]
pIC50 [15]: 5.18

The remaining lines, values ahead:

agonist effect on intracellular Ca2+ concentration [1]: induced Ca^2+ response
Molecule: COC(=O)C1=C(C)NC(C)=C(C(=O)OC)C1c1ccccc1[N+](=O)[O-] [Nif, nifedipine]

agonist Ca2+ response in nIMR-32 cells [2]: evoked a Ca^2+ response | agonist effect on intracellular Ca2+ concentration [1]: induced elevation
Molecule: pregnenolone sulfate [PregS]
